Measured values: ChEMBL document CHEMBL1123087, “Synthesis and antimetastatic properties of stereoisomeric tricyclic bis(dioxopiperazines) in the Lewis lung carcinoma model” (1985)

Columns and labels:
Type in all cases: functional
Mus musculus [1] = species: Mus musculus; assay: Autopsy data was evaluated as average lung weight, mg
Method in brief: (§1)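 BDF1 female mice (19–21 g); Lewis lung carcinoma, 10⁶ cells implanted im in the leg on day 0, and the tumor-bearing leg amputated on day 8. Dosing after amputation was 160 mg/kg ip from day 8, Q2Dx4, given as a saline suspension. Survival was tracked to day 40. Mice dying and those killed on day 40 were autopsied for body weight, lung weight and metastasis counts (<2 mm, >2 mm). Survival was reported as median survival time and %ILS, with ≥25% ILS counted as active.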

Mus musculus [2] = species: Mus musculus; assay: Autopsy data was evaluated as average number of metastasis in <2 mm; method in brief: as §1
Mus musculus [3] = species: Mus musculus; assay: Autopsy data was evaluated as average number of metastasis in >2 mm; method in brief: as §1
Mus musculus [4] = species: Mus musculus; assay: Autopsy data was evaluated as average body weight/g; method in brief: as §1
Mus musculus [5] = assay: Effect on postoperative lewis lung carcinoma model, was evaluated as increase in life span on BDF1 female mice, administered intraperitoneally; method in brief: as §1
Mus musculus [6] = assay: Effect on postoperative lewis lung carcinoma model, was evaluated as […] on BDF1 female mice, administered intraperitoneally; set-up: unit not given beside the values; method in brief: as §1

Row | Structure (SMILES) | Average lung weight (Mus musculus [1]) [mg] | Average No. of metastasis (Mus musculus [2]) | Average No. of metastasis (Mus musculus [3]) | Average body weight (Mus musculus [4]) [g] | Increase in life span (Mus musculus [5]) [%] | MST (Mus musculus [6])
1 | O=C1CN2C[C@H]3C(=O)N(CN4CCOCC4)C(=O)CN3C[C@@H]2C(=O)N1CN1CCOCC1 | 700 | 0 | 38 | 18.9 | <0 | 26
2 | O=C1CN2C[C@H]3C(=O)NC(=O)CN3C[C@@H]2C(=O)N1 | 853 | 0 | 48 | 16.9 | 4 | 28
3 | O=C1CN2C[C@@H]3C(=O)N(CN4CCOCC4)C(=O)CN3C[C@@H]2C(=O)N1CN1CCOCC1 | 358 | 0 | 6 | 19.2 | >48 | >40
4 | O=C1CN2C[C@@H]3C(=O)NC(=O)CN3C[C@@H]2C(=O)N1 | 640 | 0 | 22 | 19.3 | 4 | 28
